The text below walks through data of ChEMBL document CHEMBL1134907, “An improved synthesis of the C-linked glucuronide of N-(4-hydroxyphenyl)retinamide” (Bioorg Med Chem Lett, 2002).

The species named for test [1] is Rattus norvegicus. Nature of the test: Percentage change in DMBA-induced mammary tumor in rats; no new tumors, partial regression in 10/10 tumors. It is filed as functional. Put shortly: (§1)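 Rats bearing mammary tumors induced by dimethylbenz[a]anthracene (DMBA) 50 days earlier were fed the treatment retinoid in the diet for 10 days. Each group had three tumor-bearing rats, which were killed after the 10 days. Every tumor on each rat was measured to estimate the mean tumor volume for the group.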

The test system of test [2] is Rattus norvegicus. Nature of the test: Final DMBA-induced mammary tumor volume in rat after retinoid treatment at 2 mmol/kg diet. It is filed as functional. Put shortly:
as §1

In test [3] the test system is Rattus norvegicus. Put plainly: Initial DMBA-induced mammary tumor volume in rat after retinoid treatment at 2 mmol/kg diet. It is filed as functional. Put shortly:
as §1

In the next test the target is RARα (Homo sapiens, UniProt P10276). Nature of the test: Binding affinity for retinoic acid receptor RAR alpha.
In a further test the target is RARβ (Homo sapiens, UniProt P10826). Put plainly: Binding affinity for retinoic acid receptor RAR beta.
A further test deals with RARγ (Homo sapiens, UniProt P13631). Nature of the test: Binding affinity for retinoic acid receptor RAR gamma.
Test [4] has as its system Rattus norvegicus. Put plainly: Mean number of tumors/rat after retinoid dose of 2 mmol/kg diet. It is filed as functional.
For test [5], the system named is Rattus norvegicus. Put plainly: Percentage of rats with tumor after retinoid dose of 2 mmol/kg diet. It is filed as functional.
For test [6], the system named is Rattus norvegicus. Put plainly: Latency in DMBA-induced mammary tumor in rat after retinoid dose of 2 mmol/kg diet. It is filed as functional.
The species named for test [7] is Rattus norvegicus. Put plainly: Percentage change in DMBA-induced mammary tumor in rats;no new tumors, partial regression in 6/8 tumors. It is filed as functional. Put shortly:
as §1

The species entered for test [8] is Rattus norvegicus. Put plainly: Percentage change in DMBA-induced mammary tumor in rats;Two new tumors, partial regression in 10/14 tumors. It is filed as functional. The method in brief: as §1

RARα, sequence (P10276 whole entry, looked up): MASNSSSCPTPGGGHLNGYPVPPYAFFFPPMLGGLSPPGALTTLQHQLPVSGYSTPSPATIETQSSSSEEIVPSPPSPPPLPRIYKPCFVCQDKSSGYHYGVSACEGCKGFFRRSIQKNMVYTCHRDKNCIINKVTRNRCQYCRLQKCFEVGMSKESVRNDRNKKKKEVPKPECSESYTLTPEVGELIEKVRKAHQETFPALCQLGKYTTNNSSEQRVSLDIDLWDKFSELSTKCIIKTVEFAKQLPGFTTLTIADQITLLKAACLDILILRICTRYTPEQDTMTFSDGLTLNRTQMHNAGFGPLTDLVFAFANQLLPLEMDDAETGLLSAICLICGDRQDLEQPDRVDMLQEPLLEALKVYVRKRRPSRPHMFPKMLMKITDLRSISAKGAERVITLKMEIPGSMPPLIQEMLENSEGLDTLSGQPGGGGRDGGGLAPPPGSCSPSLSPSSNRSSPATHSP
RARβ, sequence (P10826 whole entry, looked up): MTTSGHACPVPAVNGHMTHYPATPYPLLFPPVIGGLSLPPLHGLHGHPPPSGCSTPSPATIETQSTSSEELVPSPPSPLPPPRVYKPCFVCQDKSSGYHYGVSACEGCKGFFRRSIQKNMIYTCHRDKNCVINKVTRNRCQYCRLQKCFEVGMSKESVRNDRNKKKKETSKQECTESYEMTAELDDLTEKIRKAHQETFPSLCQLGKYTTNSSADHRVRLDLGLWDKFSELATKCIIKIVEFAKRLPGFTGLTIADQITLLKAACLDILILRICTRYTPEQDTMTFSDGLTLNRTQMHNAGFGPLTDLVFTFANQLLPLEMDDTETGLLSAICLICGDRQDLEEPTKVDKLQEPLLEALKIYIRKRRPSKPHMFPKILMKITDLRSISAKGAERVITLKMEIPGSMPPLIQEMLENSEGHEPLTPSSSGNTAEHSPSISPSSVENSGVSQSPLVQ
RARγ, sequence (P13631 whole entry, looked up): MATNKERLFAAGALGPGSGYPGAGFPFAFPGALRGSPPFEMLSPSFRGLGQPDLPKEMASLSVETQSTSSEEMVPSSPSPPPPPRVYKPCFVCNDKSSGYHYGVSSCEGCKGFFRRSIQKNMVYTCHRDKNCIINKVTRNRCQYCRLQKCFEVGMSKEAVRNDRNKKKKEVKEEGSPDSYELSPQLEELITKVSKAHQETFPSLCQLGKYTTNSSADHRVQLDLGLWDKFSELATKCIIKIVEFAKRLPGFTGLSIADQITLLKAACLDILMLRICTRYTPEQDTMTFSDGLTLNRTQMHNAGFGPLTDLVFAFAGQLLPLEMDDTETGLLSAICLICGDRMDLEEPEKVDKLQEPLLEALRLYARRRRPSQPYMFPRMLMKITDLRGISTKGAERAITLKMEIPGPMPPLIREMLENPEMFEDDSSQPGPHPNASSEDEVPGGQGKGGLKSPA

For the compound `CC1=C(/C=C/C(C)=C/C=C/C(C)=C/C(=O)O)C(C)(C)CCC1` [TRETINOIN], the Change in the test filed under Rattus norvegicus [1] was -40%. Besides, the results for the Tumor volume in the test on Rattus norvegicus [2] and in the test with Rattus norvegicus [3] were 0.56 cm*3 and 0.94 cm*3, respectively.
The term Ki denotes a dissociation constant, usually derived from enzyme kinetics or from competition with a known ligand. High values mean weaker binding, low ones tighter binding. Regarding `CC1=C(/C=C/C(C)=C/C=C/C(C)=C/C(=O)Nc2ccc(O[C@@H]3O[C@@H](C(=O)O)[C@@H](O)[C@H](O)[C@@H]3O)cc2)C(C)(C)CCC1`, the Ki on RARα is more than 2200 nM; on RARβ, more than 2800 nM; at RARγ it was more than 6000 nM. The figures for the Activity in the test with Rattus norvegicus [4] and in the test on Rattus norvegicus [5] were 0.71 and 57%, respectively. The compound further gave a Mean tumor atency with Rattus norvegicus [6] of 48 days.
Consider `CC1=C(/C=C/C(C)=C/C=C/C(C)=C/C(=O)Nc2ccc(CC3OC(C(=O)O)C(O)C(O)C3O)cc2)C(C)(C)CCC1` (stereo not drawn), for which the inhibition constant Ki is more than 2200 nM at RARα and more than 6000 nM at RARβ. The Change in the test filed under Rattus norvegicus [7] is on record as -21%. The Activity with Rattus norvegicus [4] came out at 0.36; with Rattus norvegicus [5], 27%. In the test on Rattus norvegicus [6], the Mean tumor atency is 55 days. For the same compound, the values for the Tumor volume in the test on Rattus norvegicus [2] and with Rattus norvegicus [3] were 0.23 cm*3 and 0.29 cm*3, respectively.
As for `CC1=C(/C=C/C(C)=C/C=C/C(C)=C/C(=O)Nc2ccc(O)cc2)C(C)(C)CCC1` [FENRETINIDE], the Ki on RARα was more than 2200 nM; at RARβ it was more than 2800 nM; at RARγ, more than 6000 nM. Besides, the Change in the test listed under Rattus norvegicus [8] is reported as -25%. Besides, the Tumor volume in the test with Rattus norvegicus [2] is listed as 0.12 cm*3; in the test on Rattus norvegicus [3], 0.16 cm*3.
